Consider 40 molecules from ChEMBL document CHEMBL2176949 (J Med Chem, 2012).

Some results are limits rather than exact numbers.

In assay [1] the target is T1, Neuronal acetylcholine receptor; alpha3/beta4 (Homo sapiens, UniProt P30926+P32297). The experiment in a line: Agonist activity at human alpha3beta4 nAChR expressed in human SH-SY5Y cells assessed as increase in calcium flux by FLIPR. Type of assay: functional, cell-based.
The target in assay [2] is T1, Neuronal acetylcholine receptor; alpha3/beta4. The experiment in a line: Agonist activity at human alpha3beta4 nAChR expressed in human SH-SY5Y cells assessed as increase in calcium flux by FLIPR relative to 10 uM nicotine. The format is functional, cell-based. On the technique in general: Calcium flux is commonly read through the fluorescence of an indicator in the cells.

For assay [3], the target named is T2, Neuronal acetylcholine receptor; alpha4/beta2 (Homo sapiens, UniProt P17787+P43681). As to the kind of experiment: Agonist activity at human alpha4beta2 nAChR low sensitivity form expressed in human SH-EP1 cells assessed as increase in calcium flux by FLIPR. Type of assay: functional, cell-based.
Assay [4] concerns the target T2, Neuronal acetylcholine receptor; alpha4/beta2. The experiment in a line: Agonist activity at human alpha4beta2 nAChR low sensitivity form expressed in human SH-EP1 cells assessed as increase in calcium flux by FLIPR relative to 10 uM nicotine. Type of assay: functional, cell-based.
Assay [5] has the same target. The experiment in a line: Agonist activity at human alpha4beta2 nAChR high sensitivity form expressed in human SH-EP1 cells assessed as increase in calcium flux by FLIPR. The format is functional, cell-based.
The target is the same in assay [6]. The experiment in a line: Agonist activity at human alpha4beta2 nAChR high sensitivity form expressed in human SH-EP1 cells assessed as increase in calcium flux by FLIPR relative to 10 uM nicotine. Type of assay: functional, cell-based.
Assay [7] concerns the target T1, Neuronal acetylcholine receptor; alpha3/beta4. As to the kind of experiment: Displacement of [3H]epibatidine from human alpha3beta4 nAChR expressed in human SH-SY5Y cells. The format is cell-based. In outline:
(§1)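 Binding to membranes from the cell lines: homogenised in PBS pH 7.4, spun at 40000g for 20 min at 4 °C, then incubated 2 h on ice in PBS with competitor (0.001 nM to 100 μM) and radioligand. Filters washed in ice-cold PBS and counted by scintillation. IC50 from nonlinear regression; Ki by Cheng-Prusoff. Minimum of three assays, ± SEM.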
A general note: Displacement assays read how much labelled ligand stays bound in the presence of the test substance.

The target of assay [8] is Neuronal acetylcholine receptor subunit alpha-7 (Homo sapiens, UniProt P36544). The experiment in a line: Displacement of [3H]epibatidine from human alpha7 nAChR expressed in human HEK/RIC3 cells. The format is cell-based. The procedure, abridged:
as §1

The target of assay [9] is T2, Neuronal acetylcholine receptor; alpha4/beta2. The experiment in a line: Displacement of [3H]nicotine from human alpha4beta2 nAChR expressed in human SH-EP1 cells. Type of assay: cell-based. In outline:
as §1

T1 sequence (P30926 whole entry): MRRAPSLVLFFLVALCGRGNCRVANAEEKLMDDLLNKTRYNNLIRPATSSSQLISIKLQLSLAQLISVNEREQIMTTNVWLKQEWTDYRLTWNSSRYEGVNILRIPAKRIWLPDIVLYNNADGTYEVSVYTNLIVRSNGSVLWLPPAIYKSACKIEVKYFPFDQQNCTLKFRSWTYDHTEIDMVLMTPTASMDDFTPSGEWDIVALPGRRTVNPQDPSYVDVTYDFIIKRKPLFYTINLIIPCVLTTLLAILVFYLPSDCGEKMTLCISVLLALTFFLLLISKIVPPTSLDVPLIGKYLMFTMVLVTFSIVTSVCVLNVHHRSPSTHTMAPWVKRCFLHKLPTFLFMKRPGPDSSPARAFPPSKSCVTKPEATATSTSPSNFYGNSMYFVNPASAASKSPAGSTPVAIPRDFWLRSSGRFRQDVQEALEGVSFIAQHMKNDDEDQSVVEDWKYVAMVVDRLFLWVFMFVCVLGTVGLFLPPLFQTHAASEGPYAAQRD
T1 sequence (P32297 whole entry): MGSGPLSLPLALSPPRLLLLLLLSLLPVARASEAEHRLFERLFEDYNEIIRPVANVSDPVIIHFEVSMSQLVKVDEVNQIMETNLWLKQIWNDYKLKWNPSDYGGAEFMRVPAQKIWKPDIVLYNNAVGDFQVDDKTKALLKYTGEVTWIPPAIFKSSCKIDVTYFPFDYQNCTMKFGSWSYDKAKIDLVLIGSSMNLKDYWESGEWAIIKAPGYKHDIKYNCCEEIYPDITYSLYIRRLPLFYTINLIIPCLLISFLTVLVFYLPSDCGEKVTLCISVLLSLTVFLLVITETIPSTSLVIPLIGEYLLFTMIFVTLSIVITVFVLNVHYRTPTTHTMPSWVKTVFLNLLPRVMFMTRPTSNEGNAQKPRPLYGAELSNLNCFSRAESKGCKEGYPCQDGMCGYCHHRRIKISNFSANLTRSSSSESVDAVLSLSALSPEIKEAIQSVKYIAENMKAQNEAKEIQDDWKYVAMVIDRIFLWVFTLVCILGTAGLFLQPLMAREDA
T2 sequence (P17787 whole entry): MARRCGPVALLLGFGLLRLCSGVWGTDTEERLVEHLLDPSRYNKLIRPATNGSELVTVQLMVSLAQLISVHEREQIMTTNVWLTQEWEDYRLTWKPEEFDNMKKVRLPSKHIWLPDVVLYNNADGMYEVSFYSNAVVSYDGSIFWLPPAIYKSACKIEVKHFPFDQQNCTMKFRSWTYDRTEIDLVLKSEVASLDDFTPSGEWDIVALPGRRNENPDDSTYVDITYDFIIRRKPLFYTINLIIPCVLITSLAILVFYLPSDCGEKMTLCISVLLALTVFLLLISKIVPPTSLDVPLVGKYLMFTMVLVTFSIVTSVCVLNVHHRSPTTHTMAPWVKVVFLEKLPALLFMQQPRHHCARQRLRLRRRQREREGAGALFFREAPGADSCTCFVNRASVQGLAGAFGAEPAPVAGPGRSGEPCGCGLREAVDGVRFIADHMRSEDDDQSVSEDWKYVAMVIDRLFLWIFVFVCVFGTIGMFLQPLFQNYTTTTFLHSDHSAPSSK
T2 sequence (P43681 whole entry): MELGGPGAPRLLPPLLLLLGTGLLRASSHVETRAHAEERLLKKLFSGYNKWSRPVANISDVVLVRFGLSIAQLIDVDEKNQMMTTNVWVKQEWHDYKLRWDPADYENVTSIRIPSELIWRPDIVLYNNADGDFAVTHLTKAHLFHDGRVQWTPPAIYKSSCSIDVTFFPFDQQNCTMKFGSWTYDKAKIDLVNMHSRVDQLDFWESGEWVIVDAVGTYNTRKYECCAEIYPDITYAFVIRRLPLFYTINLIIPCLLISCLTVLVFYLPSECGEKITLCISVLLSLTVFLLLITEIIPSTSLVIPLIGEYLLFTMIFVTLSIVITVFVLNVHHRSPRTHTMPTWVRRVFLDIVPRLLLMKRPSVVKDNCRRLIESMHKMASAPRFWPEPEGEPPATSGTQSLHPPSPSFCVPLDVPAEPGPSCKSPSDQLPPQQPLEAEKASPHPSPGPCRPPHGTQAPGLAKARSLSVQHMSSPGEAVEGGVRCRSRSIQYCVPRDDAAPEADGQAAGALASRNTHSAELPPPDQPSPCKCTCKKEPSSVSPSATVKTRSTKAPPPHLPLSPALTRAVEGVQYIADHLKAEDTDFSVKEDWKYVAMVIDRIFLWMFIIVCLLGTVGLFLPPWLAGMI
Neuronal acetylcholine receptor subunit alpha-7, sequence (P36544 whole entry): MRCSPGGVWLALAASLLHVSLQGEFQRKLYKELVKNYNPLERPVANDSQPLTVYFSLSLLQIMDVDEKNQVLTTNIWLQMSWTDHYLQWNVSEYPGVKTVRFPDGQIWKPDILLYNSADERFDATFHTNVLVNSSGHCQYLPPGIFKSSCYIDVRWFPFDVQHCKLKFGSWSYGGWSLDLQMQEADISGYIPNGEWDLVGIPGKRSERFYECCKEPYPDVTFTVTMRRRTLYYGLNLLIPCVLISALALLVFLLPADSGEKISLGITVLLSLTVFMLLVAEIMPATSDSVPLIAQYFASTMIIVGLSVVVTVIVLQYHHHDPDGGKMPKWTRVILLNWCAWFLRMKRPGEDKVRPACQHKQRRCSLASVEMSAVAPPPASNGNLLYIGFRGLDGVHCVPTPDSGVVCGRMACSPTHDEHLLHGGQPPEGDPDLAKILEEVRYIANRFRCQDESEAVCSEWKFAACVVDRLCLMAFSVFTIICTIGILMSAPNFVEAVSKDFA

Broadly, the EC50 is the midpoint of the concentration-response curve. The term Ki denotes a measure of affinity in units of concentration, obtained from inhibition or displacement. In the case of `N#Cc1ccncc1C1=CC2CNCC(C1)C2` (stereo unspecified), the EC50 in [1] was 166 nM; in assay [3], more than 10000 nM; in assay [5] it was 3250 nM. Moreover, the %max in [2] was determined as 130%; in [4] it was 27%; in [6] it was 55%. Further, the Ki was determined as 103 nM in assay [7], 330 nM in assay [8] and 2.8 nM in assay [9].
Regarding `N#Cc1cncc(C2=C[C@@H]3CNC[C@H](C2)C3)c1`, the EC50 worked out at 447 nM in assay [1], 343 nM in assay [3] and 107 nM in assay [5]. The %max came to 144% in assay [2], 89% in assay [4] and 92% in assay [6]. The Ki is 17 nM in assay [7], 79 nM in assay [8] and 0.3 nM in assay [9].
With `C1=C(c2ccc3nccnc3c2)CC2CNCC1C2` (stereo unspecified), the results for the inhibition constant Ki in assay [7], in assay [8] and in assay [9] were 5740 nM, more than 10000 nM and 85 nM, respectively.
With `CN1CC2C=C(c3cnccc3C#N)CC(C2)C1` (stereo unspecified), the Ki in assay [8] was 4850 nM; in assay [9] it was 3420 nM.
For the molecule `C1=C(c2ccc(-c3ccccc3)nc2)CC2CNCC1C2` (stereo unspecified), the concentration for a half-maximal effect (EC50) was 10900 nM in [1], 9660 nM in assay [3] and more than 10000 nM in assay [5]. The %max stood at 17% in assay [2], 18% in assay [4] and 19% in assay [6]. Besides, the values for the Ki in [7], in assay [8] and in assay [9] were 507 nM, 590 nM and 105 nM, respectively.
Take `COc1ccc(C2=CC3CNCC(C2)C3)cn1` (stereo unspecified): the figures for the Ki in assay [7], in [8] and in assay [9] were 328 nM, 1850 nM and 0.4 nM, respectively.
As for `Clc1cccc(Oc2cncc(C3=CC4CNCC(C3)C4)c2)c1` (stereo unspecified), the Ki in assay [7] turned out to be 22 nM; in assay [8] it was 13 nM; in [9] it was 1 nM.
As for `Fc1cncc(C2=C[C@@H]3CNC[C@H](C2)C3)c1`, the EC50 in [1] was 111 nM; in assay [3] it was 36 nM; in assay [5], 34 nM. In addition, the figures for the %max in [2], in assay [4] and in assay [6] were 153%, 120% and 112%, respectively. The Ki in assay [7] came to 5.4 nM; in [8] it was 1.6 nM; in assay [9], 0.2 nM.
As to `Fc1ccc(Oc2cncc(C3=CC4CNCC(C3)C4)c2)cc1` (stereo unspecified), the results for the Ki in [7], in assay [8] and in assay [9] were 31 nM, 7.2 nM and 0.6 nM, respectively.
With `Clc1ccc(Oc2cncc(C3=CC4CNCC(C3)C4)c2)cc1` (stereo unspecified), the Ki in assay [7] worked out at 40 nM; in assay [8] it was 23 nM; in assay [9] it was 1.9 nM.
On the same counts, the results for `Fc1cncc(C2=CC3CNCC(C2)C3)c1` (stereo unspecified) are 39 nM, 3.6 nM and 0.3 nM.
Regarding `COc1cncc(C2=CC3CNCC(C2)C3)c1` (stereo unspecified), the EC50 in assay [1] is 105 nM; in [3], 53 nM; in assay [5], 49 nM. For the same molecule, the figures for the %max in assay [2], in [4] and in assay [6] were 145%, 100% and 72%, respectively. Moreover, the inhibitory constant (Ki) in assay [7] is 14.3 nM; in [8], 4.6 nM; in assay [9] it was 0.3 nM.
Consider `C1=C(c2ccncc2)CC2CNCC1C2` (stereo unspecified), for which the Ki in [7] is 459 nM; in assay [8], more than 10000 nM; in assay [9], 56 nM.
Regarding `N#Cc1cncc(C2=CC3CNCC(C2)C3)c1` (stereo unspecified), the figures for the Ki in assay [7], in assay [8] and in [9] were 47 nM, 160 nM and 0.6 nM, respectively.
`CN1CC2C=C(c3cncc(Oc4ccccc4)c3)CC(C2)C1` (stereo unspecified): the 50% effective concentration (EC50) was 100 nM in assay [1], more than 10000 nM in assay [3] and 183 nM in assay [5]. Also, the %max in assay [2] came to 103%; in [4], 9.5%; in [6], 42%. The Ki was 8.2 nM in assay [7], 17 nM in assay [8] and 1.3 nM in assay [9].
As for `CN1CC2C=C(c3ccc(F)nc3)CC(C2)C1` (stereo unspecified), the concentration for a half-maximal effect (EC50) in [1], in [3] and in assay [5] was more than 10000 nM in each case. For the same molecule, the %max in [2] was determined as 25%; in assay [4], 9.4%; in assay [6] it was 22%. Besides, the Ki turned out to be 1300 nM in assay [7], 1300 nM in [8] and 18 nM in assay [9].
Take `C1=C(c2cncnc2)CC2CNCC1C2` (stereo unspecified): the EC50 in assay [1] was found to be 198 nM; in assay [3], 162 nM; in assay [5] it was 240 nM. The %max in assay [2] stood at 147%; in [4], 145%; in assay [6] it was 116%. For the same molecule, the figures for the Ki in [7], in [8] and in assay [9] were 58 nM, 19 nM and 0.2 nM, respectively.
Turning to `COc1cc(C2=CC3CC(C2)CN(C)C3)cnc1Cl` (stereo unspecified), the Ki in assay [7] is 1430 nM; in assay [8], 7570 nM; in [9] it was 4.4 nM.
As for `COc1cc(C2=CC3CNCC(C2)C3)cnc1Cl` (stereo unspecified), the inhibition constant Ki was 7 nM in [7], 111 nM in assay [8] and 0.4 nM in assay [9].
`c1cncc(N2CC3CNCC(C3)C2)c1`: the Ki in [7] came out at 6.6 nM; in assay [8] it was 1.6 nM; in assay [9] it was 0.1 nM.
With `CN1CC2C=C(c3cncc(C#N)c3)CC(C2)C1` (stereo unspecified), the inhibition constant Ki in assay [7] is 4500 nM; in assay [8], more than 10000 nM; in assay [9] it was 24 nM.
`Clc1ccccc1Oc1cncc(C2=CC3CNCC(C2)C3)c1` (stereo unspecified): the Ki was determined as 26 nM in assay [7], 39 nM in [8] and 0.9 nM in assay [9].
On the same counts, the results for `COc1ccccc1Oc1cncc(C2=CC3CNCC(C2)C3)c1` (stereo unspecified) are 56 nM, 30 nM and 1 nM.
On to `COc1cncc(C2=CC3CC(C2)CN(C)C3)c1` (stereo unspecified), for which the EC50 in [1] amounted to 3640 nM; in assay [3] it was 5130 nM; in assay [5], 2660 nM. The %max in assay [2] was 27%; in assay [4], 15%; in assay [6] it was 19%. For the same molecule, the Ki in [7] was 596 nM; in assay [8] it was 605 nM; in [9], 0.6 nM.
For `Cc1ccc(C2=CC3CNCC(C2)C3)cn1` (stereo unspecified), the EC50 in [1] stood at 93 nM; in assay [3] it was 79 nM; in assay [5], 75 nM. For the same molecule, the %max in [2] stood at 149%; in [4], 112%; in assay [6] it was 107%. Further, the Ki is 25 nM in [7], 80 nM in assay [8] and 0.3 nM in [9].
As to `CN1CC2C=C(c3cncc(OCc4ccccc4)c3)CC(C2)C1` (stereo unspecified), the results for the Ki in [7], in assay [8] and in [9] were 711 nM, 4540 nM and 1.7 nM, respectively.
Turning to `Clc1ccncc1C1=CC2CNCC(C1)C2` (stereo unspecified), the EC50 in [1] is 377 nM; in assay [3] it was more than 10000 nM; in assay [5] it was 2000 nM. Besides, the %max amounted to 105% in [2], 12.8% in [4] and 46% in assay [6]. Moreover, the Ki amounted to 128 nM in assay [7], 33 nM in assay [8] and 3 nM in assay [9].
As for `Clc1ccc(C2=CC3CNCC(C2)C3)cn1` (stereo unspecified), the half-maximal effective concentration (EC50) in assay [1] stood at 16 nM; in assay [3], 35 nM; in assay [5], 54 nM. In addition, the values for the %max in assay [2], in [4] and in assay [6] were 141%, 152% and 98%, respectively. The results for the Ki in assay [7], in assay [8] and in [9] were 6.2 nM, 39 nM and 0.4 nM, respectively.
Regarding `CN1CC2C=C(c3ccc(Cl)nc3)CC(C2)C1` (stereo unspecified), the Ki was 986 nM in assay [7], 6530 nM in assay [8] and 22 nM in assay [9].
On the same counts, the results for `CN1CC2C=C(c3cncc(F)c3)CC(C2)C1` (stereo unspecified) are 1640 nM, 1010 nM and 13 nM.
As to `Clc1cncc(C2=CC3CNCC(C2)C3)c1` (stereo unspecified), the Ki in assay [7] was found to be 40 nM; in [8], 15 nM; in assay [9], 0.4 nM.
Consider `CN1CC2C=C(c3cnccc3Cl)CC(C2)C1` (stereo unspecified), for which the inhibition constant (Ki) was found to be 7230 nM in assay [7], 1420 nM in assay [8] and 1160 nM in [9].
As for `C1=C(c2cncc(OCc3ccccc3)c2)CC2CNCC1C2` (stereo unspecified), the values for the Ki in assay [7], in assay [8] and in assay [9] were 44 nM, 43.9 nM and 0.7 nM, respectively.
In the same order, the values of `CN1CC2C=C(c3cncc(Cl)c3)CC(C2)C1` (stereo unspecified) are 1830 nM, 8010 nM and 9.6 nM.
In the same order, the values of `COc1ccc(Oc2cncc(C3=CC4CNCC(C3)C4)c2)cc1` (stereo unspecified) are 27 nM, 23 nM and 1.4 nM.
With `FC(F)(F)c1cncc(C2=CC3CNCC(C2)C3)c1` (stereo unspecified), the Ki in assay [7] is 79 nM; in assay [8], 641 nM; in [9], 0.7 nM.
In the same order, the values of `COc1cccc(Oc2cncc(C3=CC4CNCC(C3)C4)c2)c1` (stereo unspecified) are 15 nM, 13 nM and 0.9 nM.
On to `CNCC/C=C/c1cccnc1` [RIVANICLINE], for which the inhibition constant Ki in assay [7] is 5400 nM; in [8], 8000 nM; in [9], 26 nM.
In the same order, the values of `C1=C(c2cnccn2)CC2CNCC1C2` (stereo unspecified) are 828 nM, 281 nM and 1.1 nM.
As for `C1=C(c2cccnc2)CC2CNCC1C2` (racemic), the Ki in [7] worked out at 12 nM; in assay [8] it was 4 nM; in assay [9], 0.2 nM.
